Source: ChEMBL document CHEMBL1153430 (J Med Chem, 2009)

Assays:
[1] = Negative inotropic activity in guinea pig left atrium assessed as decrease in atrial tension at 10 uM relative to control; assay type: functional, Cavia porcellus, Cardiac atrium; parameters: scale not given: the % may be the effect or the level left
Method in brief: (§1)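 Guinea pig isolated atria, compound given at increasing doses. Left atrium driven at 1 Hz: percent decrease in developed tension (inotropy, EC50). Spontaneously beating right atrium: percent decrease in rate (chronotropy, EC30). Probit analysis (Litchfield-Wilcoxon), n = 6-7. Potencies not calculated when maximal effect <50%.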

[2] = Negative chronotropic activity in guinea pig spontaneously beating right atrium assessed as decrease in atrial rate at 50 uM relative to control; assay type: functional, Cavia porcellus, Cardiac atrium; parameters: scale not given: the % may be the effect or the level left; method in brief: as §1
[3] = Negative inotropic activity in guinea pig left atrium assessed as decrease in atrial tension; assay type: functional, tissue-based; conditions: Cavia porcellus, Cardiac atrium
[4] = tested on: Aorta; assay: Vasorelaxant activity in potassium-depolarized guinea pig thoracic aorta assessed as inhibition of calcium-induced contraction at 50 uM; assay type: functional, Cavia porcellus; parameters: scale not given: the % may be the effect or the level left
[5] = tested on: Aorta; assay: Vasorelaxant activity in potassium-depolarized guinea pig thoracic aorta assessed as inhibition of calcium-induced contraction; assay type: functional, Cavia porcellus; parameters: scale not given: the % may be the effect or the level left
[6] = Negative inotropic activity in guinea pig left atrium assessed as decrease in atrial tension at 50 uM relative to control; assay type: functional, Cavia porcellus, Cardiac atrium; parameters: scale not given: the % may be the effect or the level left
[7] = Negative chronotropic activity in guinea pig spontaneously beating right atrium assessed as decrease in atrial rate at 100 uM relative to control; assay type: functional, Cavia porcellus, Cardiac atrium; parameters: scale not given: the % may be the effect or the level left; method in brief: as §1
[8] = tested on: Aorta; assay: Vasorelaxant activity in potassium-depolarized guinea pig thoracic aorta assessed as inhibition of calcium-induced contraction at 100 uM; assay type: functional, Cavia porcellus; parameters: scale not given: the % may be the effect or the level left
[9] = tested on: Heart; assay: Effect on cardiac activity in guinea pig spontaneously beating heart assessed as change in coronary perfusion pressure at 1 uM relative to control; assay type: functional, Cavia porcellus
Method in brief: (§2)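 Isolated perfused, spontaneously beating guinea pig heart. Readouts: +(dP/dt)max (maximal rate of rise of left ventricular pressure), heart rate from ECG, coronary perfusion pressure, PR interval. Given as percent change from basal at the highest concentration tested (1 µM), mean ± SEM. pEC50 taken from log concentration-response curves, n = 4-6.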

[10] = tested on: Heart; assay: Effect on cardiac activity in guinea pig spontaneously beating heart assessed as change in atrioventricular conduction time at 1 uM relative to control; assay type: functional, Cavia porcellus; method in brief: as §2
[11] = tested on: Heart; assay: Effect on cardiac activity in guinea pig spontaneously beating heart assessed as change in heart rate at 1 uM relative to control; assay type: functional, Cavia porcellus; method in brief: as §2
[12] = tested on: Heart; assay: Effect on cardiac activity in guinea pig spontaneously beating heart assessed as change in left ventricular pressure at 1 uM relative to control; assay type: functional, Cavia porcellus; method in brief: as §2
[13] = Negative chronotropic activity in guinea pig spontaneously beating right atrium assessed as decrease in atrial rate at 10 uM relative to control; assay type: functional, Cavia porcellus, Cardiac atrium; parameters: scale not given: the % may be the effect or the level left; method in brief: as §1
[14] = Negative inotropic activity in guinea pig left atrium assessed as decrease in atrial tension at 100 uM relative to control; assay type: functional, Cavia porcellus, Cardiac atrium; parameters: scale not given: the % may be the effect or the level left; method in brief: as §1
[15] = Negative inotropic activity in guinea pig left atrium assessed as decrease in atrial tension at 1 uM relative to control; assay type: functional, Cavia porcellus, Cardiac atrium; parameters: scale not given: the % may be the effect or the level left
[16] = Negative chronotropic activity in guinea pig spontaneously beating right atrium assessed as decrease in atrial rate at 5 uM relative to control; assay type: functional, Cavia porcellus, Cardiac atrium; parameters: scale not given: the % may be the effect or the level left
[17] = molecular target: T1, Voltage-gated L-type calcium channel (Rattus norvegicus, UniProt P22002+Q02485+P27732); assay: Stimulation of [3H]diltiazem binding to L-type calcium channel in Sprague-Dawley rat cardiac myocytes at 1 uM by liquid scintillation counting; assay type: cell-based
[18] = molecular target: T1, Voltage-gated L-type calcium channel; assay: Inhibition of L-type calcium channel in Wistar rat tail artery smooth muscle cells assessed as blockade of barium[…] current at 10 uM by whole cell patch-clamp assay
Method in brief: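 Single smooth muscle cells isolated from rat tail main artery. Peak barium current through L-type channels [I_Ba(L)] recorded under cumulative concentrations, reported as percent inhibition. IC50 from log concentration-response curves, mean ± SEM, n = 4.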

[19] = molecular target: T1, Voltage-gated L-type calcium channel; assay: Inhibition of L-type calcium channel in Wistar rat tail artery smooth muscle cells assessed as blockade of barium[…] current by whole cell patch-clamp assay; conditions: for Activity: rat
Method in brief: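 Single smooth muscle cells isolated from rat tail main artery. Peak barium current through L-type channels [I_Ba(L)] recorded under cumulative concentrations, reported as percent inhibition.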

[20] = molecular target: T1, Voltage-gated L-type calcium channel; assay: Displacement of [3H]diltiazem from L-type calcium channel in Sprague-Dawley rat cardiac myocytes by liquid scintillation counting; assay type: cell-based; conditions: for Activity: rat
[21] = Ratio of IC50 for L-type calcium channel in Wistar rat tail artery smooth muscle cells to EC50 for negative inotropic activity in guinea pig left atrium; parameters: species or system Cardiac atrium
[22] = Negative inotropic activity in guinea pig left atrium assessed as decrease in atrial tension at 5 uM relative to control; assay type: functional, Cavia porcellus, Cardiac atrium; parameters: scale not given: the % may be the effect or the level left; method in brief: as §1
[23] = Negative chronotropic activity in guinea pig spontaneously beating right atrium assessed as decrease in atrial rate; assay type: functional; conditions: Cavia porcellus, Cardiac atrium; method in brief: as §1
[24] = tested on: Heart; assay: Effect on cardiac activity in guinea pig spontaneously beating heart assessed as change in coronary perfusion pressure; conditions: Cavia porcellus, read-out: pEC50 (converted)
[25] = tested on: Heart; assay: Effect on cardiac activity in guinea pig spontaneously beating heart assessed as change in left ventricular pressure; conditions: Cavia porcellus, read-out: pEC50 (converted)
[26] = Negative chronotropic activity in guinea pig spontaneously beating right atrium assessed as decrease in atrial rate at 1 uM relative to control; assay type: functional, Cavia porcellus, Cardiac atrium; parameters: scale not given: the % may be the effect or the level left

Row | Structure (SMILES) | EC50 [3] [nM] | Activity [2] [%] | Activity [4] [%] | Activity [6] [%] | Activity [7] [%] | Activity [8] [%] | Activity [14] [%] | further results
1 | CC1=CSC(O)(c2ccc(Cl)cc2)c2noc(=O)n21 (stereo not drawn) | 800 | 18 | 26 | – | – | – | – | Activity [1]: 80%; Activity [5]: <30%
2 | C/C(=C/SS/C=C(/C)n1c(C(=O)c2ccc(Cl)cc2)noc1=O)n1c(C(=O)c2ccc(Cl)cc2)noc1=O | 4390 | – | – | – | 4 | 6 | 72 | –
3 | C/C(=C/SCc1ccccc1)n1c(C(=O)c2ccc(Cl)cc2)noc1=O | 1550 | – | – | – | 5 | 33 | 78 | –
4 | C/C(=C/[S][Ag])n1c(C(=O)c2ccc(Cl)cc2)noc1=O | – | – | 4 | – | 7 | – | – | Activity [5]: <30%; Activity [15]: 49%
5 | C=CCS/C=C(/C)n1c(C(=O)c2ccc(Cl)cc2)noc1=O | 1350 | – | – | – | – | 23 | 70 | Activity [16]: 6%
6 | C/C(=C/SCC(C)C)n1c(C(=O)c2ccc(Cl)cc2)noc1=O | 2070 | – | – | – | 5 | 6 | 84 | –
7 | C/C(=C/SCc1ccccc1)n1c(C(=O)c2ccc(Br)cc2)noc1=O | 1280 | – | 6 | 80 | – | – | – | Activity [13]: 31%
8 | CS/C=C(/C)n1c(C(=O)c2ccc(Cl)cc2)noc1=O | 1450 | 10 | 8 | 71 | – | – | – | –
9 | CCCS/C=C(/C)n1c(C(=O)c2ccc(Br)cc2)noc1=O | 1220 | – | – | – | 10 | 26 | 80 | –
10 | C/C(=C/SS/C=C(/C)n1c(C(=O)c2ccc(Br)cc2)noc1=O)n1c(C(=O)c2ccc(Br)cc2)noc1=O | 1700 | – | – | – | 9 | 5 | 73 | Ki [20]: 200 nM
11 | COc1ccc([C@@H]2Sc3ccccc3N(CCN(C)C)C(=O)[C@@H]2OC(C)=O)cc1 [DILTIAZEM] | 790 | – | – | – | – | 88 | – | Activity [9]: -51%; EC30 [23]: 70 nM; Activity [1]: 78%; EC50 [24]: 21.9 nM; EC50 [25]: 9.33 nM; Activity [10]: 34%; Activity [20]: Dose-dependent effect; Activity [26]: 94%; Activity [11]: -25%; Activity [12]: -59%
12 | C/C(=C/S(C)(=O)=O)n1c(C(=O)c2ccc(Cl)cc2)noc1=O | 1110 | – | – | – | 7 | 13 | 72 | –
13 | C/C(=C/Sc1sc([N+](=O)[O-])cc1[N+](=O)[O-])n1c(C(=O)c2ccc(Cl)cc2)noc1=O | 1420 | 15 | 35 | 67 | – | – | – | –
14 | CCCCCCCCCS/C=C(/C)n1c(C(=O)c2ccc(Br)cc2)noc1=O | 1030 | – | – | – | 3 | 12 | 84 | –
15 | C/C(=C/SCC(C)C)n1c(C(=O)c2ccc(Br)cc2)noc1=O | 910 | – | – | – | 16 | 24 | 88 | –
16 | CCCS/C=C(/C)n1c(C(=O)c2ccc(Cl)cc2)noc1=O | 2190 | 17 | – | – | – | 15 | 84 | –
17 | CCS/C=C(/C)n1c(C(=O)c2ccc(Cl)cc2)noc1=O | 2090 | 30 | – | 75 | – | 27 | – | –
18 | CCS/C=C(/C)n1c(C(=O)c2ccc(Br)cc2)noc1=O | 1330 | – | – | – | 18 | 43 | 89 | –
19 | C/C(=C/[S][Ag])n1c(C(=O)c2ccc(Br)cc2)coc1=O | – | – | – | – | – | 26 | – | Activity [9]: -3%; Activity [10]: 30%; Activity [26]: 18%; Activity [11]: -4%; Activity [12]: 0%; Activity [5]: <30%; Activity [15]: 32%
20 | C=CCS/C=C(/C)n1c(C(=O)c2ccc(Br)cc2)noc1=O | 1290 | 18 | – | – | – | 21 | 89 | –

The remaining compounds from weak to strong by EC50 [3], led by results:

Row | EC50 [3] [nM] | Structure (SMILES) | Activity [2] [%] | Activity [4] [%] | Activity [6] [%] | Activity [7] [%] | Activity [8] [%] | Activity [14] [%] | further results
21 | 730 | C/C(=C/Sc1sc([N+](=O)[O-])cc1[N+](=O)[O-])n1c(C(=O)c2ccc(Br)cc2)noc1=O | – | 32 | – | – | – | – | Activity [22]: 85%; Activity [13]: 27%
22 | 670 | CCCCCCCCCS/C=C(/C)n1c(C(=O)c2ccc(Cl)cc2)noc1=O | – | – | – | 2 | 5 | – | Activity [1]: 84%
23 | 480 | C/C(=C/[S+](C)[O-])n1c(C(=O)c2ccc(Br)cc2)noc1=O (stereo not drawn) | – | – | – | 33 | 2 | 89 | Ki [20]: 23680 nM
24 | 410 | CS/C=C(/C)n1c(C(=O)c2ccc(Br)cc2)noc1=O | – | – | 95 | – | 10 | – | Activity [18]: Not Active; IC50 [19]: 25210 nM; Activity [19]: Dose-dependent effect; Ki [20]: 490 nM; Activity [20]: Dose-dependent effect; Ratio IC50 [21]: 60; Activity [13]: 2%; Activity [15]: <50%
25 | 320 | CC1=CSC(O)(c2ccc(Br)cc2)c2noc(=O)n21 (stereo not drawn) | 18 | 12 | 97 | – | – | – | Activity [18]: Not Active; IC50 [19]: 33360 nM; Activity [19]: Dose-dependent effect; Ki [20]: 290 nM; Activity [20]: Dose-dependent effect; Ratio IC50 [21]: 100; Activity [5]: <30%
26 | 320 | COc1ccc(C2(O)SC=C(C)n3c2noc3=O)cc1 (stereo not drawn) | 18 | 12 | 97 | – | – | – | –
27 | 280 | C/C(=C/S(C)(=O)=O)n1c(C(=O)c2ccc(Br)cc2)noc1=O | – | 6 | 73 | – | – | – | Activity [16]: 7%; Activity [17]: 25%
28 | 270 | CCOC1(c2ccc(Cl)cc2)SC=C(C)n2c1noc2=O (stereo not drawn) | 16 | 28 | – | – | – | – | Activity [22]: 53%
29 | 230 | CC1=CSC(O)(c2ccccc2)c2noc(=O)n21 (stereo not drawn) | 14 | 4 | – | – | – | – | Activity [1]: 95%
30 | 210 | C/C(=C/[S+](C)[O-])n1c(C(=O)c2ccc(Cl)cc2)noc1=O (stereo not drawn) | – | – | 71 | 4 | 7 | – | –
31 | 40 | CCOC1(c2ccc(Br)cc2)SC=C(C)n2c1noc2=O (stereo not drawn) | – | 19 | 77 | – | – | – | Activity [9]: -9%; Activity [10]: 32%; Activity [11]: -14%; Activity [12]: -3%; Activity [13]: 5%
